These results are taken from ChEMBL document CHEMBL3120069, “Chemical genetics-based discovery of indole derivatives as HCV NS5B polymerase inhibitors” (Eur J Med Chem, 2014).

Series [1] relates to Hepatitis C virus. Description: Antiviral activity against Hepatitis C virus JFH-1 J6 genotype 2a infected in human Huh7.5 cells assessed as inhibition of viral RNA replication at 10 uM by real time qRT-PCR analysis. The class given is functional, organism-based. As to conditions: Hepacivirus hominis, subtype 2a JFH1 J6, Huh-7, TDE = time-dependent effect. In short, it runs like this: (§1)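 J6/JFH1 RNA-transfected Huh7.5 cells held at 10 µM compound for increasing periods; HCV and host GAPDH RNA measured by real-time qRT-PCR. Triplicates, mean ± SD; T1/2 for halving viral RNA from the time-response curve.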
A general note: Quantitative PCR measures a nucleic acid by following its amplification.

The test system of series [2] is Hepatitis C virus. The series can be described thus: Antiviral activity against Hepatitis C virus Con1 Bart79I genotype 1b expressing YFP infected in human Huh7.5 cells assessed as NS5A S2204I mutant synthesis at 10 uM after 72 hrs by FACS analysis (reference value: 52.2%). The class given is functional, Hepacivirus hominis, subtype 1b Con1 Bart79I, Huh-7. Put shortly:
(§2)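 Huh7.5 cells stably carrying Bart79I-YFP subgenomic replicon (G418 selection), treated with DMSO or compound. Dose series over 5 days (120 h), or 10 M with sampling at 24, 48, 72 h. Cells washed, resuspended in PBS, and NS5A-YFP-positive cells counted by FACS. EC50 and T1/2 taken from response curves.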

Series [3] deals with Hepatitis C virus. The series can be described thus: Antiviral activity against Hepatitis C virus Con1 Bart79I genotype 1b expressing NS5A S2204I mutant infected in human Huh7.5 cells assessed as inhibition of viral RNA replication at 10 uM by real time qRT-PCR analysis. In kind it is functional, organism-based. As to conditions: Hepacivirus hominis, subtype 1b Con1 Bart79I, Huh-7, TDE = time-dependent effect. In short, it runs like this: (§3)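 Huh7.5 cells stably carrying Bart79I genotype 1b subgenomic replicon (G418 750 mg/ml selection, 3 weeks), 3×10⁵ cells/well with DMSO or compound. Dose series over 72 h, or 10 M for increasing periods. Viral and host GAPDH RNA measured by real-time qRT-PCR. EC50 and T1/2 taken from response curves of triplicate experiments.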

The test system of series [4] is Hepatitis C virus. Description: Antiviral activity against Hepatitis C virus JFH-1 J6 genotype 2a infected in human Huh7.5 cells assessed as time required for reducing viral core level by half at 10 uM by Western blot analysis. The settings on record: Hepacivirus hominis, subtype 2a JFH1 J6, Huh-7. The class given is functional, organism-based. In short, it runs like this:
(§4)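 J6/JFH1 RNA-transfected Huh7.5 cells on 10 µM compound, lysed at 24, 48, 72 h. HCV core and β-actin probed by Western blot, core intensity normalised to β-actin; T1/2 from the time-response curve.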
On the technique in general: Immunoblotting shows a protein as a band on a membrane.

In series [5] the test system is Hepatitis C virus. Description: Antiviral activity against Hepatitis C virus Con1 Bart79I genotype 1b expressing NS5A S2204I mutant infected in human Huh7.5 cells assessed as time required for reducing viral RNA level by half at 10 uM by real time qRT-PCR analysis. In kind it is functional, organism-based. As to conditions: Hepacivirus hominis, subtype 1b Con1 Bart79I, Huh-7. Put shortly: as §3

Series [6] deals with Hepatitis C virus. Description: Antiviral activity against Hepatitis C virus Con1 Bart79I genotype 1b expressing YFP infected in human Huh7.5 cells assessed as inhibition of NS5A S2204I mutant synthesis at 10 uM by FACS analysis. In kind it is functional, organism-based. The settings on record: Hepacivirus hominis, subtype 1b Con1 Bart79I, Huh-7, TDE = time-dependent effect. In short, it runs like this:
as §2

In series [7] the test system is Hepatitis C virus. The series can be described thus: Antiviral activity against Hepatitis C virus JFH-1 J6 genotype 2a infected in human Huh7.5 cells assessed as inhibition of viral core synthesis at 10 uM by Western blot analysis. The settings on record: Hepacivirus hominis, subtype 2a JFH1 J6, Huh-7, TDE = time-dependent effect. In kind it is functional, organism-based. In short, it runs like this:
as §4

For series [8], the system named is Hepatitis C virus. The series can be described thus: Antiviral activity against Hepatitis C virus JFH-1 J6 genotype 2a infected in human Huh7.5 cells assessed as time required for reducing viral RNA level by half at 10 uM by real time qRT-PCR analysis. The settings on record: Hepacivirus hominis, subtype 2a JFH1 J6, Huh-7. In kind it is functional, organism-based. In short, it runs like this: as §1

Series [9] has as its system Hepatitis C virus. Description: Antiviral activity against Hepatitis C virus JFH-1 J6 genotype 2a infected in human Huh7.5 cells assessed as inhibition of viral core synthesis after 120 hrs by Western blot analysis. The class given is functional, organism-based. In short, it runs like this:
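J6/JFH1 RNA-transfected Huh7.5 cells, 1.5 × 10⁵ per well, given DMSO or increasing concentrations for 120 h. RIPA lysates with protease inhibitors, protein by Bradford; HCV core and β-actin by Western blot, core normalised to β-actin. EC50 from dose-response.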

Series [10] is described as follows: Cytotoxicity against human Huh7.5 cells assessed as cell viability after 72 hrs by MTT assay. In kind it is cell-based, Huh-7. (In general: Tetrazolium dyes change colour on reduction, which living cells bring about.)
The test system of series [11] is Hepatitis C virus. Description: Antiviral activity against Hepatitis C virus Con1 Bart79I genotype 1b expressing YFP infected in human Huh7.5 cells assessed as NS5A S2204I mutant synthesis at 1 uM after 120 hrs by FACS analysis (reference value: 66%). In kind it is functional, Hepacivirus hominis, subtype 1b Con1 Bart79I, Huh-7. Put shortly: as §2

The EC50 is the midpoint of the concentration-response curve. As usually defined, the CC50 is the concentration giving 50% cytotoxicity. Consider `C/C(=C\c1c[nH]c2ccc(C#N)cc12)C(=O)Nc1ccc(C(C)(C)C)cc1`, for which the inhibition entry is “tde” in the series on Hepatitis C virus [1]; “tde” in the series on Hepatitis C virus [3]; “tde” in the series on Hepatitis C virus [6]; “tde” in the series on Hepatitis C virus [7]; “Dose-dependent effect” in the series on Hepatitis C virus [9] (Hepacivirus hominis, subtype 2a JFH1 J6, Huh-7). The Activity in the series with Hepatitis C virus [2] is reported as 0.6%; in the series with Hepatitis C virus [11], 38.4%. The T1/2 in the series with Hepatitis C virus [4] was 19.6 h; in the series on Hepatitis C virus [5], 31.5 h; in the series on Hepatitis C virus [8], 17.2 h. Besides, the concentration for a half-maximal effect (EC50) in the series on Hepatitis C virus [9] (subtype 2a JFH1 J6, Huh-7, 120 h) was 2 µM. In addition, the CC50 at 72 h in series [10] was 61.8 µM.
